# KCC2 mod – modulates chloride dependent transport by human KCC2; KCC2 cells, thallium flux FluoZin-2 fluorescence; B-score of Tl+ flux slope (higher = more flux/activation; lower = inhibition) at 10 µM; actives 2.2% (n = 190,000); AID 1456;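 active = thallium flux slope and its plate-corrected score both differing from the plate sample mean at a set confidence after two filtering rounds, in either direction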;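 note: slope of fluorescence scaled to starting intensity during 10 to 20 s after thallium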
# Arbovirus inh – antivirals against arbovirus infection. AID 1251. arbovirus infection cell-based antiviral screen. inhibition, % at 10 µM. actives 0.37% (n = 200,000); in the data active = inhibition above about 30%
# PKD1 kinase inh – inhibitors of human PKD1 kinase. PKD1 kinase fluorescence polarization assay. inhibition, % (no concentration beside the values). AID 797. actives 0.056% (n = 200,000). Q15139; in the data active = inhibition above about 50%
# MDM2 E3 inh – Mdm2 E3 ligase (human) inhibition | cell-based MDM2 ubiquitination luciferase reporter, 2 h; 0 = plate control, 100 = twice control, blank-subtracted | signal enhancement, % at 5 µM | actives 0.11% (n = 210,000) | AID 1230;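 active = signal enhancement of 30% or more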;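 note: luminescence tracks abundance of the self-degrading MDM2-luciferase fusion protein; higher signal means inhibition of MDM2 E3 ligase activity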
# Target sequence (Q00987 whole entry, looked up, the tested form may be a part): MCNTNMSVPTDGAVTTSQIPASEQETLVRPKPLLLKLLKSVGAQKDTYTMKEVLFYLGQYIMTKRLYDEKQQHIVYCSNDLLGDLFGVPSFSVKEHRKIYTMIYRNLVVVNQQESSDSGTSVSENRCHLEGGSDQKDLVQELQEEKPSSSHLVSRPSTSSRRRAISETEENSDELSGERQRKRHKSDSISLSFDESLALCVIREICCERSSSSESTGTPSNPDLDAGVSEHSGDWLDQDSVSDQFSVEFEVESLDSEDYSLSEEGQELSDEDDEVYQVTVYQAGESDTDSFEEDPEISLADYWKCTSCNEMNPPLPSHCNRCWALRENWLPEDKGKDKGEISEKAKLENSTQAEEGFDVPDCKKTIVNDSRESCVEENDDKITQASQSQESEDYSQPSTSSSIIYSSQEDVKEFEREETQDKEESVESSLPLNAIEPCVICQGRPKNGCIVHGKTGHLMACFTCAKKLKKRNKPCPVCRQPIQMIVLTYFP
#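 Assay system: mammalian cells stably expressing self-ubiquitinating, self-degrading MDM2 E3–luciferase fusion. Quantity: 2000 cells in each well. Medium: DMEM culture medium. Compound dosing: single-point 5 µM. Timing: cell settling 4 h, compound treatment 2 h, both 37 °C. Technique: luciferase luminescence. Read-out basis: percent signal gain over controls, blank-subtracted. Benchmarks: plate controls and plate blanks.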
# m-calpain inh – calpain II (pig) inhibition. purified calpain II, fluorogenic peptide substrate, 30 min. inhibition, % at 16 µM. actives 0.37% (n = 220,000);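 active = inhibition above about 50%, limit read from the data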
# ROMK mod – human ROMK K+ channel modulation, primary screen. P48048. Tet-inducible ROMK, thallium flux fluorescence; actives lie on both sides. B-score at 10 µM. actives 2% (n = 130,000). AID 1918;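 active = signal ratio slope over the read window, or its plate-corrected B-score, at least 3 SD from the plate mean, either direction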;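 note: B-score of the F/F0 ratio slope over 7 to 12 s after thallium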
# ROMK retest – retested hit modulating human ROMK potassium channel. shares compounds with ROMK mod. AID 1917. normalized thallium flux (F/F0 slope) at 10 µM. actives 54% (n = 3,000). ROMK thallium flux, fluorescence ratio; active compounds read low;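 active = Flux at 10 µM at least 3 SD below or above vehicle control mean in one or both replicates; inconclusive = no clear call, values can overlap the other calls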
# * marks the source's active call; other numbers are inactive results; u = inconclusive; x = no result shown. An excerpt weighted towards active compounds, which were near 3.7% of everything screened.
SMILES,KCC2 mod,Arbovirus inh,PKD1 kinase inh,MDM2 E3 inh,m-calpain inh,ROMK mod,ROMK retest
Cc1cnnn1-c1ccc([N+](=O)[O-])cc1,-0.321,2.6,-6.6,-26.4,-4.2,-3.24*,0.0772
O=C(NCc1ccccc1C(F)(F)F)C1CC(c2ccc(C(F)(F)F)cc2)=NO1 (stereo unspecified),-0.57,x,x,12.8,25.2,x,x
N=C1/C(=C\c2coc3ccccc3c2=O)C(=O)N=C2SC=CN12,x,x,x,x,4.3,x,0.0377*
CNC(=O)c1sccc1-n1cccc1,1.11,-5.8,-3.3,-6.7,-9.4,2.89*,0.0761
Cc1cccc(OCC(=O)Nc2cccc(C(=O)NCC(C)C)c2)c1,-0.46,-1.6,-6.5,-7.2,19.5,-0.31,x
CCCCCCCCCCCCCCCCn1cc[n+](CC(C)=O)c1,0.0889,-32.1,-2.2,-11.5,53.8*,-4.86*,0.063*
COc1ccc(S(=O)(=O)N(C)CC(=O)NCCC2=CCCCC2)cc1,-1.4,0.6,-18.2,-2.6,-6.3,x,0.069*
CC(=O)NN1C(=O)c2ccccc2NC1c1ccc([N+](=O)[O-])o1 (stereo unspecified),-0.372,-0.7,-2.1,-0.3,-3.2,0.257,x
O=C(Cc1nc2ccccc2[nH]1)c1cccc([N+](=O)[O-])c1,-0.000124,x,x,-4.9,-107.8,x,u
CCc1ccc(N2CC(C(=O)N/N=C/c3cc([N+](=O)[O-])ccc3O)CC2=O)cc1 (stereo unspecified),-1.96,3.1,-0.8,-13.0,-57.5,-0.358,x
CC1CCCCC1NC(=O)COC(=O)CNC(=O)c1cccc(F)c1 (stereo unspecified),-0.679,5.3,7.0,-5.1,-8.5,-2.15*,0.0903
O=C(CN1CCN(CCN2C(=O)c3cccc4cccc(c34)C2=O)CC1)c1ccc(F)cc1,x,5.5,11.4,-22.9,-87.8,x,x
CC(=O)Nc1ccc(CN2CCN(CCc3ccccc3)C(CCO)C2)cc1 (stereo unspecified),0.135,2.8,6.9,-41.5,-14.2,0.22,x
c1ccc(Sc2cccc3ccccc23)c(CNC2=NCCN2)c1,-0.0335,-28.3,-0.3,-27.3,-26.4,-3.08*,0.0578*
CCOC(=O)c1c(CSC(=N)N)n(-c2ccc(Br)cc2)c2cc(Br)c(OC(C)=O)cc12,1.21,-34.5,5.3,-8.7,-6.3,-5.21*,0.0451*
Cc1cc(C)cc(OCc2ccc(C(=O)N3N=C(C(F)F)CC3(O)C(F)F)o2)c1 (stereo unspecified),-0.468,12.2,1.2,15.7,30.6,3.01*,0.08
CCN(CC)S(=O)(=O)c1ccc(N2CCOCC2)c(NC(=O)c2cc(-c3ccccn3)nc3ccccc23)c1,0.429,15.9,-5.6,-29.2,-46.8,0.535,x
O=C1OC(c2cccs2)=N/C1=C\c1ccc(-c2cccc(Cl)c2)o1,x,-0.4,-11.2,-10.8,-81.7,x,0.0518*
CCCCOc1ccc(S(=O)(=O)NCc2csc(C)n2)cc1,-0.286,14.7,8.2,-5.2,19.1,-2.31*,0.0668*
O=C(NCc1cccnc1)/C(=C/c1ccc(-c2cccc(Cl)c2)o1)S(=O)(=O)c1ccccc1,0.0207,-45.6,-0.8,-17.5,-106.3,-5.31*,0.0512*
COC(=O)c1cnc(NNS(=O)(=O)c2ccc(Cl)cc2)nc1C(F)(F)F,0.335,x,x,-13.4,-11.9,-0.0347,x
CC1CCN(C(=O)CSCC(=O)Nc2nc(-c3cccs3)cs2)CC1,2.73,7.9,1.2,-21.4,10.7,x,0.0651*
Cn1cccc1/C=C1\SC(=Nc2ccc(O)cc2)NC1=O,-1.11,x,x,-5.8,-1.4,-0.548,x
Cn1cc(CN2CCN(c3ccccc3)CC2)c2ccccc21,0.278,35.8*,6.1,0.1,5.3,-5.18*,0.0562*
CC(=O)Nc1ccc(NC(=O)c2c(C)nn(-c3ccccc3)c2Cl)cc1C,0.454,-5.6,3.0,-8.7,-26.8,2.59,x
O=C(/C=C\Nc1ccc2c(c1)OCO2)c1ccc(Cl)s1,-0.0275,-27.2,-4.6,-81.8,-4.8,-0.0164,x

# Compound activity (PubChem BioAssay)
